Results published in ChEMBL document CHEMBL4428106, “Synthesis, biological evaluation and molecular docking study of N-arylbenzo[d]oxazol-2-amines as potential α-glucosidase inhibitors” (Bioorg Med Chem, 2016).

Experiments:
Saccharomyces cerevisiae = assay: Potency index, ratio of acarbose IC50 to compound IC50 for baker's yeast alpha-glucosidase
[1] = Inhibition of baker's yeast alpha-glucosidase using p-nitrophenyl-alpha D-glucopyranoside as substrate preincubated for 15 mins followed by substrate addition measured after 30 mins by spectrophotometric analysis; set-up: species or system Saccharomyces cerevisiae
Method in brief: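 Enzyme 0.1 U/mL preincubated with test compounds at various concentrations (DMSO, final 5% v/v) in 0.1 M phosphate buffer pH 6.8, 37 C, 15 min; 1.25 mM p-nitrophenyl α-D-glucopyranoside then added, 30 min at 37 C; absorbance read at 405 nm. DMSO-only control; triplicates. % inhibition = (1-∆Asample/∆Acontrol)*100; IC50 = concentration giving 50% inhibition.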

[2] = Non-competitive inhibition of baker's yeast alpha-glucosidase using p-nitrophenyl-alpha D-glucopyranoside as substrate preincubated for 15 mins followed by substrate addition measured after 30 mins by Lineweaver-Burk plot analysis; set-up: species or system Saccharomyces cerevisiae
Method in brief: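 Kinetics: inhibitor at 0, 10, 20, 30, 40 and 50 μM against p-nitrophenyl α-D-glucopyranoside at 0.25, 0.5, 1 and 2 mM. Inhibition type assigned from Lineweaver-Burk plots (changes in Vmax and Km); Ki estimated from replot of slope versus inhibitor concentration.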

Row | Ratio IC50 (Saccharomyces cerevisiae) | IC50 [1] [µM] | Ki [2] [µM] | SMILES
1 | 25 | 32.5 | 31.3 | c1ccc(Oc2ccc(Nc3nc4ccccc4o3)cc2)cc1
2 |  | > 200 |  | Cc1cccc(Nc2nc3ccccc3o2)c1
3 |  | > 200 |  | Cc1ccc(Nc2nc3ccccc3o2)c(C)c1
4 |  | > 200 |  | COc1ccc(Nc2nc3ccccc3o2)cc1
5 |  | > 200 |  | Cc1ccccc1Nc1nc2ccccc2o1
6 |  | > 200 |  | Cc1ccc(Nc2nc3ccccc3o2)cc1
7 |  | 44.4 |  | Clc1ccc(Nc2nc3ccccc3o2)c(Cl)c1
8 |  | 68.4 |  | Fc1ccc(Nc2nc3ccccc3o2)cc1
9 |  | 80.4 |  | Clc1ccc(Nc2nc3ccccc3o2)cc1
10 |  | > 200 |  | CCOc1ccc(Nc2nc3ccccc3o2)cc1
11 |  | 65 |  | CCOc1ccccc1Nc1nc2ccccc2o1
12 |  | > 200 |  | c1ccc(Nc2nc3ccccc3o2)cc1
13 |  | 120 |  | FC(F)(F)c1cccc(Nc2nc3ccccc3o2)c1
